# Screening results deposited in PubChem BioAssay by Johns Hopkins Ion Channel Center.
# TRPC6 inh: mouse TRPC6 channel inhibition. B-score at 10 µM. HEK293-TRPC6, membrane potential dye, ACh-evoked depolarization; hits give low values. AID 2553. 1.1% of 310,000 active;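 active means B-score under library mean minus 3 SD, initial fluorescence not abnormally high, positive integrated signal ratio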;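 further: B-score derived from integrated fluorescence ratio over the kinetic read; more negative B-score means stronger inhibition of depolarization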
# TRPC4 inh: inhibitors of mouse TRPC4 channel; HEK293 TRPC4beta/mu-opioid, DAMGO-evoked Fluo4 calcium flux; hits give low values; B-score at 10 µM; 0.39% of 300,000 active; Q9QUQ5; AID 2247;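 active means B-score over 3 SD under the library average, no early fluorescence shift, positive overall ratio signal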
#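 Assay system: HEK293 cells with stable TRPC4beta plus mu-opioid receptor expression; Probe or stimulus: DAMGO in two steps, submaximal then maximal; Dosing: single-point compound dosing; Measured by: Fluo4 calcium-dye fluorescence, kinetic read; Read-out basis: B score from integrated Fluo4 fluorescence ratio.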
# TRPC6 activator: mouse TRPC6 channel activation; Q61143; HEK293-TRPC6 membrane potential dye fluorescence; hits give high values; B-score at 10 µM; 0.13% of 310,000 active; AID 2550;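 active means B-score of the integrated fluorescence ratio above library mean plus 3 SD, and starting fluorescence ratio within library mean plus 5 SD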;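 further: higher score means more depolarization so channel activation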
# TRPC4 act: opens the mouse TRPC4 cation channel; Q9QUQ5; HEK293 TRPC4beta/mu-opioid, Fluo4 calcium fluorescence; hits give high values; B-score at 10 µM; 0.49% of 310,000 active; AID 2237;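 active means B-score above 5 SD of library B-scores, and initial fluorescence ratio not above library mean plus 5 SD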;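 further: positive B-score marks a calcium rise read as TRPC4 activation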
#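 System – HEK293 cells stably co-expressing mouse TRPC4beta and mu-opioid receptor · Signal – Fluo4 calcium-sensitive dye fluorescence, kinetic, 1 Hz baseline · Benchmarks – buffer (low) and maximal DAMGO (high) · Read-out – B score of integrated fluorescence ratio per well · Incubation – dye loading 45 min room temperature, 110 s kinetic read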
# TRPC4 PAM: allosteric potentiators of mouse TRPC4 channel; AID 2227; B-score at 10 µM; 0.42% of 310,000 active; HEK293 TRPC4beta/mu-opioid, DAMGO EC20, Fluo-4 Ca2+ flux; hits give high values; Q9QUQ5;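 active means B-score of calcium response area above 5 SD of library B-scores, with initial fluorescence ratio within 5 SD of library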
# Numbers stand for hits; 0 = inactive; - = no result given. Compounds with a hit are over-represented: about 2.3% of the library has one in this group of screens.
SMILES,TRPC6 inh,TRPC4 inh,TRPC6 activator,TRPC4 act,TRPC4 PAM
CCC(C)(C)n1nnnc1C(c1ccc(O)c(OC)c1)N1CCN(c2nc3ccccc3s2)CC1 (stereo not given),0,0,0,58,0
Nc1ccc(-c2cc3ccccc3oc2=O)cc1,0,0,0,0,0
CCCCc1nnc(NC(=O)C2CCN(c3ncnc4sc(C)c(C)c34)CC2)s1,0,0,0,0,93
COc1ccc(C(CNC(=O)c2cncc(Br)c2)N(C)C)cc1 (stereo not given),0,-,0,0,0
C#Cc1ccc([C@@H]2C=C(C(=O)OCC=C)O[C@H](OCCCCO)C2)cc1,0,0,0,0,0
O=[N+]([O-])c1ccccc1CN1CCN(S(=O)(=O)c2ccccc2)CC1,0,0,0,0,17
O=[N+]([O-])c1ccc(CN2CCN(Cc3c[nH]c4ccccc34)CC2)cc1,0,-6,0,0,0
CCOc1ccc(N2C(=O)C3=C(C(c4ccc(Cl)cc4)=NCCN3)C2c2cccnc2)cc1 (stereo not given),0,0,0,0,0
C=CCNC(=O)c1scc2c1CCCC2,0,0,0,0,0
CCC(O)(c1ccc(OC)cc1)C(CN1CCOCC1)c1ccccc1 (stereo not given),0,-6,0,0,0
Brc1ccc2[nH]c3c(NCc4ccccn4)ncnc3c2c1,0,0,0,61,0
Cc1ccc(-n2cc(CNCCc3cscn3)c(-c3ccc(F)cc3)n2)cc1,0,0,0,130,0
CN(C)C(=O)COc1ccc2c3c(c(=O)oc2c1)CCCC3,0,0,0,0,0
CC(=O)Nc1ccc(S(=O)(=O)Nc2nc3ccc(C)cc3s2)cc1,0,-5,0,0,0
CN1CCN(C(=S)Nc2ccc(S(N)(=O)=O)cc2)CC1,0,0,0,0,0
CCc1ccccc1NC(=O)C1CCN(c2cnccn2)CC1,0,0,0,0,0
CC(Oc1ccc(Cl)cc1Cl)C(=O)NNC(=O)C(=O)N1CCCCC1 (stereo not given),0,0,0,0,0
Cc1cccc(C)c1NC(=O)CN(C)C(=O)Cn1c(=O)cnc2ccccc21,0,0,0,0,0
C=C1CCC[C@]2(C)C[C@H]3OC(=O)C(CNC(C)(CO)CO)[C@H]3CC12 (stereo not given in full),0,0,0,0,0
COC(=O)Cn1c2ccc(Cl)cc2c2nc(C)sc21,0,0,0,0,0
Clc1ccc(-n2cc(-c3ccc(Br)cc3)[n+]3c2CCCCC3)cc1,0,-6,0,0,0
COc1ccc(-n2nc(C(=O)NCC(=O)NCCN(C)C)c3ccccc3c2=O)c(OC)c1,0,0,0,0,0
CC(C)Cn1c(O)c(N=NC(=O)c2cccc(S(=O)(=O)N3CCCCC3)c2)c2ccccc21,0,0,0,0,17
CCOC(=O)C1(Cc2ccccc2)CCN(Cc2cnn(C(C)C)c2)CC1,0,0,0,55,0
CCCC1Cc2[nH]c(=O)c(C#N)cc2CO1 (stereo not given),0,0,0,0,0
SMILES,TRPC6 inh,TRPC4 inh,TRPC6 activator,TRPC4 act,TRPC4 PAM
Cc1ccccc1C(=O)Nc1ccc(C(=O)N/N=C/c2ccncc2)cc1,0,-6,0,0,0
Cc1ccc(CN2C3=NCCN3c3ccccc32)cc1,0,-6,0,0,0
COc1ccc(Cn2nnnc2C(c2cc3cccc(C)c3[nH]c2=O)N2CCN(C)CC2)cc1 (stereo not given),0,0,0,98,0
CCCCN(C)CCNC(=O)c1c[nH]c2ccc(S(=O)(=O)N(CC)CC)cc2c1=O,0,0,0,0,20
C=CCOC(=O)C1=C[C@@H](c2ccc(C(F)(F)F)cc2)C[C@@H](OCc2ccc(CO)cc2)O1,0,0,0,0,0
CCCC1=[N+](CC(=O)c2ccc(C)cc2)CCn2cccc21,0,-6,0,0,0
Cc1cc(C)n2nc(-c3ccc(Cl)cc3)cc2n1,0,0,0,0,0
Clc1cc(Cl)cc(C2=NC(Cc3ccccc3)CO2)c1 (stereo not given),0,0,0,132,0
Cc1cccc(N/N=C(\C(N)=O)C2=NC(C)(C)Cc3ccccc32)c1,0,0,0,0,14
Cn1c(=O)c2c(nc(N3CCOCC3)n2CCc2ccccc2)n(C)c1=O,0,0,0,0,0
COc1ccc(-n2nc(C(=O)NCC(=O)N3CCN(c4ccccc4)CC3)c3ccccc3c2=O)cc1OC,0,0,0,0,0
COc1ccc(/C=C2\SC(=O)N(CC(=O)Nc3ccc(F)cc3)C2=O)cc1O,0,0,0,0,11
CCCCNc1nc(=S)[nH]c2cc(OC)c(OC)cc12,0,-8,0,0,0
Cc1nc(SCC(=O)c2ccc(F)c(F)c2)[nH]c(=O)c1Oc1ccc(F)cc1,0,0,0,0,0
COc1cc(OC)c(C2N(C)c3ccccc3N2C)cc1OC,0,-6,0,0,0
N=c1c(C(=O)NCCc2ccccc2)cc2c(=O)n3ccccc3nc2n1Cc1ccco1,0,0,0,0,0
CCOC(=O)c1c(NC(=O)COC(=O)CCOc2ccccc2C)sc(C(=O)NC)c1C,0,0,0,0,0
CCc1c(C(=O)N2CCCN(C)CC2)csc1C,0,-6,0,0,0
Cc1ccc2[nH]c3c(=O)n(CC(=O)NCCCN4CCN(c5ccc(F)cc5)CC4)ncc3c2c1,0,0,0,0,0
Oc1cccc(C2c3[nH]c4ccccc4c3CCN2Cc2ccc3c(c2)CCO3)c1 (stereo not given),0,-6,0,0,0
O=C(O)c1cc(-c2ccc(/C=c3\sc4nc5ccc(Br)cc5n4c3=O)o2)ccc1Cl,0,0,40.3,0,0
CCNC(=S)N/N=C/c1cc(C)n(-c2ccc(Cl)cc2)c1C,0,0,0,0,22
CCC(C)(C(=O)NC1CCCCC1)N(Cc1cccs1)C(=O)c1ccccn1 (stereo not given),0,-7,0,46,0
COc1ccc(C2CC(c3ccccc3)Nc3nc(NC(=O)c4cccs4)nn32)cc1 (stereo not given),0,-6,0,0,0
CCOc1ccc(S(=O)(=O)NCc2ccccn2)cc1NC(=O)c1ccccc1F,0,0,0,0,0
SMILES,TRPC6 inh,TRPC4 inh,TRPC6 activator,TRPC4 act,TRPC4 PAM
CC(=O)c1c(C)[nH]c(C(=O)CN2C(=O)NC(C)(c3ccc(C)cc3)C2=O)c1C (stereo not given),0,0,0,44,0
CCOC(=O)C1C(=O)C=C(c2ccc(C)cc2)CC1c1cccc([N+](=O)[O-])c1 (stereo not given),0,0,0,0,24
Cc1ccc(-n2nc(C)cc2Nc2ncc(Cl)cc2Cl)cc1,0,0,0,0,0
CCOc1nc(C)cc(C)c1S(=O)(=O)c1cccc(C)c1,0,0,0,0,19
CC(C)[C@H](Nc1ccc(C(F)(F)F)cc1[N+](=O)[O-])C(=O)O,0,0,0,0,0
COc1ccc(CCNC(=O)c2cc(C)oc2C)cc1,0,0,0,0,0
